The record followed here is ChEMBL document CHEMBL3425433, “Discovery of bicyclic pyrazoles as class III histone deacetylase SIRT1 and SIRT2 inhibitors” (Bioorg Med Chem Lett, 2015).

Activity calls are given as the source filed them. The calls are words filed in the database; no cut-off is given here.

Assay [1] addresses T1, NAD-dependent protein deacetylase sirtuin-2 (Homo sapiens) (UniProt Q8IXJ6).
T1 sequence (whole entry): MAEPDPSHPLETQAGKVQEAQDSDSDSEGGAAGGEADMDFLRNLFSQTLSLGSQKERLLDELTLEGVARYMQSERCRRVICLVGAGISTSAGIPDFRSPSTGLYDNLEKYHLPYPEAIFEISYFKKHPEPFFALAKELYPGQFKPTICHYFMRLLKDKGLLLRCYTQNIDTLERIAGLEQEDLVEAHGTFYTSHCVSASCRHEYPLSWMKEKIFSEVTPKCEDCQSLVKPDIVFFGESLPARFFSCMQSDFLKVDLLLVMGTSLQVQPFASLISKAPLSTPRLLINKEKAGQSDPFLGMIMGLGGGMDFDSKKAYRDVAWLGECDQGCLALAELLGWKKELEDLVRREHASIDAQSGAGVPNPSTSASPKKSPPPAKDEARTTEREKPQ
Kind of assay: Inhibition of His-tagged human recombinant SIRT2 expressed in Escherichia coli at 20 uM using Cbz-Lys(Ac)-AMC as substrate by fluorescence assay. An outline of the steps:
(§1)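 Fluorescence deacetylase assay with in-house Cbz-Lys(Ac)-AMC substrate. Values are means of three experiments on racemic material. Single-point lines were tested at 20 µM, and less than 20% inhibition was scored as no inhibition.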

The target of assay [2] is Histone deacetylase 1 (Homo sapiens, UniProt Q13547). The assay is described as follows: Inhibition of HDAC1 (unknown origin).
Assay [3] concerns the target Histone deacetylase 2 (Homo sapiens, UniProt Q92769). The assay is described as follows: Inhibition of HDAC2 (unknown origin).
Assay [4] deals with T2, Histone deacetylase 8 (Homo sapiens) (UniProt Q9BY41).
T2 sequence (whole entry): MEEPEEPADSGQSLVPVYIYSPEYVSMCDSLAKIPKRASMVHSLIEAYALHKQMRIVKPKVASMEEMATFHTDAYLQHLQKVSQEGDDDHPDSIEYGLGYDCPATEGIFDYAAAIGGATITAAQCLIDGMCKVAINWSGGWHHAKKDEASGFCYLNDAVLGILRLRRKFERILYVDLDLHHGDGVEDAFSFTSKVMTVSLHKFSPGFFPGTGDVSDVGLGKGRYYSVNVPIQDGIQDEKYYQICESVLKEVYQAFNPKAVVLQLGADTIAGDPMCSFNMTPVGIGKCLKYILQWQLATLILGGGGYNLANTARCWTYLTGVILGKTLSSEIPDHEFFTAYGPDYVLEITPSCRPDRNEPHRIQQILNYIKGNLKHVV
The assay is described as follows: Inhibition of HDAC8 (unknown origin).

The target of assay [5] is Histone deacetylase 4 (Homo sapiens) (UniProt P56524). Kind of assay: Inhibition of HDAC4 (unknown origin).
Assay [6] deals with Histone deacetylase 5 (Homo sapiens) (UniProt Q9UQL6). Kind of assay: Inhibition of HDAC5 (unknown origin).
Assay [7] concerns the target T3, Histone deacetylase 7 (Homo sapiens) (UniProt Q8WUI4).
T3 sequence (whole entry): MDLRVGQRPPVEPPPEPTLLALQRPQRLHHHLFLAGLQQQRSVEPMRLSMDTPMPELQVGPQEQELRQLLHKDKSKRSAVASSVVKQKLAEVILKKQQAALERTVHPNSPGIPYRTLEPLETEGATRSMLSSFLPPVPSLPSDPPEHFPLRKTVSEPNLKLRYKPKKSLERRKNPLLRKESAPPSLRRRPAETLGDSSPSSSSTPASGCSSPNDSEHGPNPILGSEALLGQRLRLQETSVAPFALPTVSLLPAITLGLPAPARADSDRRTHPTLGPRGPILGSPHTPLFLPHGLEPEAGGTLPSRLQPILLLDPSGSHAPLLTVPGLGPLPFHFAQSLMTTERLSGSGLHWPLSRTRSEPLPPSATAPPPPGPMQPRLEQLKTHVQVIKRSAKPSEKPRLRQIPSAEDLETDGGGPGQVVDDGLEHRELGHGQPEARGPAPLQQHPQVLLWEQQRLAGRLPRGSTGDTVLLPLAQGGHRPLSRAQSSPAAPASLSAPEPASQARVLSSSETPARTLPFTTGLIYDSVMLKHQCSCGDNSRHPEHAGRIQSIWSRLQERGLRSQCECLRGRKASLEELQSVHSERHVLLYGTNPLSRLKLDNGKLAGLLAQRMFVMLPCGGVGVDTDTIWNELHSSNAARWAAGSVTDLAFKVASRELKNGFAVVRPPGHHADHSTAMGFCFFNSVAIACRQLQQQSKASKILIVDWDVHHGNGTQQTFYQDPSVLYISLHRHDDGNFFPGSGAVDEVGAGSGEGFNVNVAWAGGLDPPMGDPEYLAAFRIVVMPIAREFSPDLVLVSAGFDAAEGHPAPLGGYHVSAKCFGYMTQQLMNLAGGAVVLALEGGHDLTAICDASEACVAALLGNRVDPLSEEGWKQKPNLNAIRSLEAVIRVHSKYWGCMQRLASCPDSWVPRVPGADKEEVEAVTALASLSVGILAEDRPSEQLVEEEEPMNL
The assay is described as follows: Inhibition of HDAC7 (unknown origin).

In assay [8] the target is T4, NAD-dependent protein deacetylase sirtuin-1 (Homo sapiens) (UniProt Q96EB6).
T4 sequence (whole entry): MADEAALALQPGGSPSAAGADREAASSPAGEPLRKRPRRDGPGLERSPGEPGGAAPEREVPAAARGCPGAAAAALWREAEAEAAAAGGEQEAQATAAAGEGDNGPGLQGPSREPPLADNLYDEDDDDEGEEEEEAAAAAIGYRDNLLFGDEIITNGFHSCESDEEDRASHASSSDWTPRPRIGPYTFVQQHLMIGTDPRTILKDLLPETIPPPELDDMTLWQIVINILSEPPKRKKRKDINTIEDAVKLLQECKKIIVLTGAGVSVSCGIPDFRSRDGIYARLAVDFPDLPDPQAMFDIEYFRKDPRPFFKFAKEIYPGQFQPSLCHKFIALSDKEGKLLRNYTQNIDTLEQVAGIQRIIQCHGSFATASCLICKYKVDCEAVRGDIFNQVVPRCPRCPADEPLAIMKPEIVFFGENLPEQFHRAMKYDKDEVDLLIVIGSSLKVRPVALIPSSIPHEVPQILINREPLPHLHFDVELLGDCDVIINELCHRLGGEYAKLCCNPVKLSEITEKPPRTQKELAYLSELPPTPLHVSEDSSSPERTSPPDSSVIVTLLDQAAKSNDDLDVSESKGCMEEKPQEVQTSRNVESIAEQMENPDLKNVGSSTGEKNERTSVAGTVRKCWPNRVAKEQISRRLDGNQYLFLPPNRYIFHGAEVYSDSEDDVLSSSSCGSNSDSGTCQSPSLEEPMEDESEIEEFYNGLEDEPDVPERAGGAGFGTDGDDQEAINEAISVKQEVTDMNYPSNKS
Kind of assay: Inhibition of His-tagged human recombinant SIRT1 expressed in Escherichia coli at 20 uM using Cbz-Lys(Ac)-AMC as substrate by fluorescence assay. The procedure, abridged:
as §1

Histone deacetylase 5 (Homo sapiens), sequence (Q9UQL6 whole entry): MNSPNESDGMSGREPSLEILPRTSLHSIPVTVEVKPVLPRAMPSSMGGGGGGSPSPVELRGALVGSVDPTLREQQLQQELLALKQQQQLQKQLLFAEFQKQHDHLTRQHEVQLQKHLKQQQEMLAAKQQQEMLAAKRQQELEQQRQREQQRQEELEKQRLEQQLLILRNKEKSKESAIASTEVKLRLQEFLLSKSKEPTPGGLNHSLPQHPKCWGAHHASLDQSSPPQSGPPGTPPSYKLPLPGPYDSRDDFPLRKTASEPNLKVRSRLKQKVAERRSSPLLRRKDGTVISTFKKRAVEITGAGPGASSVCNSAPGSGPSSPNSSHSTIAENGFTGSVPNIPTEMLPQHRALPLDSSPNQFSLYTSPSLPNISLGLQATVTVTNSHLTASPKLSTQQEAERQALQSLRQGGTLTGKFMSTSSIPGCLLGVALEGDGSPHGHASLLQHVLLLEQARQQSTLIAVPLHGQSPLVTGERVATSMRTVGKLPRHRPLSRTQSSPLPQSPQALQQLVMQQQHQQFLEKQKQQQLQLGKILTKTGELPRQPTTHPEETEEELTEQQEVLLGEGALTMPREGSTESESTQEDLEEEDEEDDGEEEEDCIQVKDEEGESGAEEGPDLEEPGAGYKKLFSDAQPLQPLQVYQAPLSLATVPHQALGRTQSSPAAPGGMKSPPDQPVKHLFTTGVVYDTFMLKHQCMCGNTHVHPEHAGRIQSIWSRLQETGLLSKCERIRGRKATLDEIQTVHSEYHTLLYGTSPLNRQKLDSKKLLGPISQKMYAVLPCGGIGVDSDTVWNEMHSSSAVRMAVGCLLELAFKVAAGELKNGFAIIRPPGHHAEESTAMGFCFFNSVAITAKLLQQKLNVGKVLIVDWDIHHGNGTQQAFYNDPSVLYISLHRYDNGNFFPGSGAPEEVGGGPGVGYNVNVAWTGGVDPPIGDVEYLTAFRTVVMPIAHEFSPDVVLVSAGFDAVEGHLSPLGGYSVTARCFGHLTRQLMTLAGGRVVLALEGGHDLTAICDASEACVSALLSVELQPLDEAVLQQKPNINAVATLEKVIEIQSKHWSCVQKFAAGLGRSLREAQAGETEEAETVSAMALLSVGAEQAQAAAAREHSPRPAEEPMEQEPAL
Histone deacetylase 2, sequence (Q92769 whole entry): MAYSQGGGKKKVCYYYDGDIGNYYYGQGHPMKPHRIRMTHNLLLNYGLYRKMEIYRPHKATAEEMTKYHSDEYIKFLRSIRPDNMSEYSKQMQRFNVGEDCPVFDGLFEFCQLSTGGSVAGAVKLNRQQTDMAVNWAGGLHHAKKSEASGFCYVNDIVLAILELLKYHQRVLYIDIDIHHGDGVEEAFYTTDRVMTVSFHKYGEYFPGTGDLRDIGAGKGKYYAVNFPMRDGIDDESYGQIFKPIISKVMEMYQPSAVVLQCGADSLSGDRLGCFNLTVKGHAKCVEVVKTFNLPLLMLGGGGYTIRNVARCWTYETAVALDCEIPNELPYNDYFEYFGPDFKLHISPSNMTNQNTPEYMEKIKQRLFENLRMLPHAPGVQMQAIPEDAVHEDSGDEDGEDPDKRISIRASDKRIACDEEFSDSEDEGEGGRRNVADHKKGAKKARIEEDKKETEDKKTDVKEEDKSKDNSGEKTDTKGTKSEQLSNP
Histone deacetylase 4 (Homo sapiens), sequence (P56524 whole entry): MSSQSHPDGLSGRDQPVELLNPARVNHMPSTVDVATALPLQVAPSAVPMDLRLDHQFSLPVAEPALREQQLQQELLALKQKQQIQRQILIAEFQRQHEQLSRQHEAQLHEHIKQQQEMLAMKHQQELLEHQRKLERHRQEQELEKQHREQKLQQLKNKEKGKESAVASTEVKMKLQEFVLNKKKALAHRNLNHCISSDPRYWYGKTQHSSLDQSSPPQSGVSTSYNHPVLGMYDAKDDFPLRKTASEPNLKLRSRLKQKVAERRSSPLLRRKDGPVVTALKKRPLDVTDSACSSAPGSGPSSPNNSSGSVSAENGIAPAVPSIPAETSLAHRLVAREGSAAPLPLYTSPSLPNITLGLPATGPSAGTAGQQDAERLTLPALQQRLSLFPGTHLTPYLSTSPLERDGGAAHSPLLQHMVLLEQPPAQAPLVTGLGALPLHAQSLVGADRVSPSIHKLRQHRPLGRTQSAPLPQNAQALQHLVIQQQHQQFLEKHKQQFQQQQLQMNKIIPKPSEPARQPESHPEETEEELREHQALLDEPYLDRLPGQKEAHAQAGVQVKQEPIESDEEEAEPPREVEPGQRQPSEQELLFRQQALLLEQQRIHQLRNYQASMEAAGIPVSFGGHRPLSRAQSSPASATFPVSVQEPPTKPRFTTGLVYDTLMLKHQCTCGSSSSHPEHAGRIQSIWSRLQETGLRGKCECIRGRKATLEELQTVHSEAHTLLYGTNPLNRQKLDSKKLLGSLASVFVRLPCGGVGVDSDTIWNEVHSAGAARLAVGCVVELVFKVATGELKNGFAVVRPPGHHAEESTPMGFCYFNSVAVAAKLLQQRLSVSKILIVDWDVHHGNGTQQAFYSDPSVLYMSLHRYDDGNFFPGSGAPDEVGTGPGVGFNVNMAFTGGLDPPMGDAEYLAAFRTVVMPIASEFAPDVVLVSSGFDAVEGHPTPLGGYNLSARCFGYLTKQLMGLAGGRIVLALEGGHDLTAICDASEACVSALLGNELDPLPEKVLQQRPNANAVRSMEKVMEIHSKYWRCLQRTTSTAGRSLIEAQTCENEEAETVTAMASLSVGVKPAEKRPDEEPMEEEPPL
Histone deacetylase 1, sequence (Q13547 whole entry): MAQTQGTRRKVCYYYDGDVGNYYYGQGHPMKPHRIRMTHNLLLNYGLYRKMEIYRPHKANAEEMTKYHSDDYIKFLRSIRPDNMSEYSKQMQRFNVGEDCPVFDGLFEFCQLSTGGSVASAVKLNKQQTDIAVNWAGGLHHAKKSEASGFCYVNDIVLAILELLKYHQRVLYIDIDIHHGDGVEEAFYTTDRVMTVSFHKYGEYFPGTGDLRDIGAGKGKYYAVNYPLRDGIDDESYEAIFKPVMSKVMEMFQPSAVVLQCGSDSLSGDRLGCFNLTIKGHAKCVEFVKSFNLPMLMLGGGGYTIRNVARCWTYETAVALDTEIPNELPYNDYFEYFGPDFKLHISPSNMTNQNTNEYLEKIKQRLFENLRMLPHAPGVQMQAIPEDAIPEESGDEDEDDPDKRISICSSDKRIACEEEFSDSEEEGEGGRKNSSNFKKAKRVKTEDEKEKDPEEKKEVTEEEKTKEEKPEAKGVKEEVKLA

As to `NC(=O)C1CCCc2c(-c3ccc(Cl)c(F)c3)n[nH]c21` (racemic), the inhibition in assay [1] was 44%. For the same compound, the inhibition entry in assay [2], in assay [3], in assay [4], in assay [5], in assay [6] and in assay [7] was “inactive” throughout.
In the case of `Cc1ccc(-c2n[nH]c3c2CCCC3C(N)=O)cc1` (racemic), the inhibition in assay [1] stood at 36%. In addition, the inhibition entry in assay [2], in assay [3], in assay [4], in assay [5], in assay [6] and in assay [7] was “inactive” each time.
As for `NC(=O)C1CCCc2c(-c3cc4ccccc4o3)n[nH]c21` (racemic), the inhibition result in assay [2], in assay [3], in assay [4], in assay [5], in assay [6] and in assay [7] was “inactive” throughout.
`NC(=O)C1CCCc2c(-c3cc4ccccc4s3)n[nH]c21` (racemic): the inhibition entry in assay [2], in assay [3], in assay [4], in assay [5], in assay [6] and in assay [7] was “inactive” in each case.
On to `NC(=O)C1CCCc2c(-c3ccc(Cl)cc3Cl)n[nH]c21` (racemic), for which the inhibition in assay [8] was 24%; in assay [1] it was < 20%. Also, the inhibition entry in assay [2], in assay [3], in assay [4], in assay [5], in assay [6] and in assay [7] was “inactive” in each case.
For `NC(=O)C1CC2(Cc3c(-c4ccc(Cl)cc4)n[nH]c31)OCCO2` (racemic), the inhibition in assay [8] and in assay [1] was < 20% throughout. Further, the inhibition entry in assay [2], in assay [3], in assay [4], in assay [5], in assay [6] and in assay [7] was “inactive” in each case.
As to `COc1ccc(-c2n[nH]c3c2CCCC3C(N)=O)cc1` (racemic), the inhibition in assay [8] and in assay [1] was < 20% each time. The inhibition result in assay [2], in assay [3], in assay [4], in assay [5], in assay [6] and in assay [7] was “inactive” each time.
For `NC(=O)C1CCCCc2c(-c3ccc(Cl)cc3)n[nH]c21` (racemic), the inhibition entry in assay [2], in assay [3], in assay [4], in assay [5], in assay [6] and in assay [7] was “inactive” throughout.
As to `CC1(C)Cc2c(-c3ccc(Cl)cc3)n[nH]c2C(C(N)=O)C1` (racemic), the inhibition entry in assay [2], in assay [3], in assay [4], in assay [5], in assay [6] and in assay [7] was “inactive” in each case.
For `NC(=O)C1CCCc2c(-c3ccc(Cl)c(Cl)c3)n[nH]c21` (racemic), the IC50 in assay [2] and in assay [3] was > 10 µM throughout.
In the case of `NC(=O)C1CCCc2c(-c3cc(Br)cs3)n[nH]c21` (racemic), in assay [1], the inhibition is < 20%. For the same compound, the inhibition result in assay [2], in assay [3], in assay [4], in assay [5], in assay [6] and in assay [7] was “inactive” in each case.
In the case of `Cn1c(-c2n[nH]c3c2CCCC3C(N)=O)cc2ccccc21` (racemic), the inhibition result in assay [2], in assay [3], in assay [4], in assay [5], in assay [6] and in assay [7] was “inactive” in each case.
Take `NC(=O)C1CCCc2c(-c3nc4ccccc4s3)n[nH]c21` (racemic): the inhibition entry in assay [2], in assay [3], in assay [4], in assay [5], in assay [6] and in assay [7] was “inactive” throughout.
Turning to `NC(=O)C1CCCc2c(-c3ccc(Cl)cc3)n[nH]c21` (racemic), the inhibition in assay [1] stood at 43%. The inhibition result in assay [2], in assay [3], in assay [4], in assay [5], in assay [6] and in assay [7] was “inactive” in each case.
Regarding `NC(=O)C1CCCc2c(-c3ccc(Br)cc3)n[nH]c21` (racemic), the inhibition in assay [1] stood at 47%. The inhibition entry in assay [2], in assay [3], in assay [4], in assay [5], in assay [6] and in assay [7] was “inactive” in each case.

In general, inhibition refers to the share of the control response that was lost under treatment. As usually defined, the IC50 is the concentration that gives 50% inhibition. A higher IC50 goes with a need for much substance.
